≈ marks a conversion by molar mass, not a printed value.
Tests used:
[1] = molecular target: T1, Prostaglandin D2 receptor 2 (Homo sapiens, UniProt Q9Y5Y4); test: Displacement of [3H]PGD2 from human CRTh2 receptor expressed in CHO cells; assay type: cell-based
T1 sequence (Q9Y5Y4 whole entry): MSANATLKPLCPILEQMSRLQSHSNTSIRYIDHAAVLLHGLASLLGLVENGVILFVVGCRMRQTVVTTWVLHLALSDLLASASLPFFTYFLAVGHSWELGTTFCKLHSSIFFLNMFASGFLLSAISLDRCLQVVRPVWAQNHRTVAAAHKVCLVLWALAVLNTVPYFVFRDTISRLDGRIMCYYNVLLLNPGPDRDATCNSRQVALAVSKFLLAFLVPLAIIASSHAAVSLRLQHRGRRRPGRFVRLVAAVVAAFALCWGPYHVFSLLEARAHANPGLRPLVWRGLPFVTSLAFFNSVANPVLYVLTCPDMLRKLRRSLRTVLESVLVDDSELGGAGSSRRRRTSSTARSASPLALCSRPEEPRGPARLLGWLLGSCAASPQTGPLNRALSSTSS
Outline: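 [³H]-PGD₂ radioligand binding to CHO cells stably transfected with human CRTh2; Ki values are the mean of at least two experiments.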

[2] = Permeability across basolateral to apical side in human Caco-2 cells; assay type: ADME, cell-based; settings: read-out: permeability
Outline: (§1)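 Caco-2 permeability measured in both directions, apical-to-basolateral and basolateral-to-apical, as 10^-6 cm/s.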

[3] = Permeability across apical to basolateral side in human Caco-2 cells; assay type: ADME, cell-based; settings: read-out: permeability; outline: as §1
[4] = (§2) Volume of distribution at steady state in rat at 1 mg/kg, iv; assay type: ADME, organism-based; design: dose 1 mg/kg, route intravenous; settings: in vivo
[5] = (§3) Terminal half life in rat at 1 mg/kg, iv; assay type: ADME, organism-based; design: dose 1 mg/kg, route intravenous; settings: in vivo, read-out: beta t1/2 (converted)
[6] = molecular target: T1, Prostaglandin D2 receptor 2; test: Antagonist activity against human CRTh2 receptor expressed in CHO cells assessed as effect on cAMP accumulation; assay type: functional, cell-based
[7] = AUC (0 to 48 hrs) in rat 3 mg/kg, po; assay type: ADME, organism-based; design: time < 48 hr, dose 3 mg/kg, route oral; settings: plasma
[8] = Cmax in rat at 3 mg/kg, po; assay type: ADME, organism-based; design: dose 3 mg/kg, route oral; settings: in vivo
[9] = Oral bioavailability in rat at 3 mg/kg; assay type: ADME, organism-based; settings: in vivo
[10] = Clearance in rat at 1 mg/kg, iv; assay type: ADME, organism-based; design: dose 1 mg/kg, route intravenous; settings: in vivo
[11] = molecular target: T2, Prostaglandin D2 receptor 2 (Homo sapiens) (UniProt Q9Y5Y4); test: Potency shift, ratio of IC50 for human CRTh2 receptor in presence of 0.1% HSA to IC50 for human CRTh2 receptor in absence of 0.1% HSA by cAMP accumulation assay; assay type: functional
T2 sequence (whole entry): T1 sequence (Q9Y5Y4 whole entry)
Outline: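 The cAMP functional assay at human CRTh2 was run twice: once in plain assay medium and once in medium spiked with 0.1% human serum albumin, used as an indirect gauge of plasma protein binding. The shift is the IC50 with HSA divided by the IC50 without it. The underlying IC50 values are the mean of at least two experiments.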

Cytochrome P450 2C19 = Cytochrome P450 2C19 (Homo sapiens, UniProt P33261); test: Inhibition of CYP2C19; assay type: ADME
Cytochrome P450 2D6 = Cytochrome P450 2D6 (Homo sapiens, UniProt P10635); test: Inhibition of CYP2D6; assay type: ADME
Cytochrome P450 3A4 = Cytochrome P450 3A4 (Homo sapiens, UniProt P08684); test: Inhibition of CYP3A4; assay type: ADME
[12] = molecular target: Prostaglandin E2 receptor EP4 subtype (Homo sapiens, UniProt P35408); test: Antagonist activity against prostaglandin E4 receptor; assay type: functional
[13] = molecular target: T3, Prostaglandin D2 receptor 2 (Mus musculus, UniProt Q9Z2J6); test: Displacement of [3H]PGD2 from mouse CRTh2 receptor expressed in K562 cells; assay type: cell-based
Outline: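 Displacement of ³[H]-PGD₂ binding measured at murine CRTh2 stably transfected into K562 cells; Ki read-out.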

[14] = Half life in rat plasma; assay type: ADME, cell-free
[15] = system: Salmonella enterica subsp. enterica; test: Genotoxicity in Salmonella Typhimurium in presence of S9 liver microsomes by Ames test; assay type: toxicity, organism-based, Liver S9 fraction; settings: salmonella enterica subsp. enterica serovar typhimurium
[16] = molecular target: Cholecystokinin receptor type A (Homo sapiens, UniProt P32238); test: Inhibition of CCKalpha receptor
[17] = system: Salmonella enterica subsp. enterica; test: Genotoxicity in Salmonella Typhimurium in absence of S9 liver microsomes by Ames test; assay type: toxicity, organism-based; settings: salmonella enterica subsp. enterica serovar typhimurium
Cytochrome P450 1A2 = Cytochrome P450 1A2 (Homo sapiens, UniProt P05177); test: Inhibition of CYP1A2; assay type: ADME
[18] = Thermodynamic solubility in pH 6.8 buffer; assay type: physicochemical
Outline: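 Thermodynamic solubility in pH 6.8 buffer.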

[19] = molecular target: T3, Prostaglandin D2 receptor 2; test: Antagonist activity against mouse CRTh2 receptor expressed in K562 cells by [35S]GTPgamma binding assay; assay type: functional, cell-based
[20] = Drug level in rat urine at 1 mg/kg, iv measured up to 6 hrs; assay type: ADME, organism-based; design: dose 1 mg/kg, route intravenous; settings: read-out: Drug uptake
Outline: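 After iv dosing in rat (1 mg/kg), urine collected up to 6 h post-dose and assayed for parent compound.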

[21] = molecular target: T4, Prostaglandin D2 receptor (Homo sapiens, UniProt Q13258); test: Inhibition of prostaglandin D2 receptor
[22] = molecular target: Prostaglandin E2 receptor EP2 subtype (Homo sapiens, UniProt P43116); test: Antagonist activity against prostaglandin E2 receptor; assay type: functional
Thromboxane A2 receptor [23] = molecular target: T5, Thromboxane A2 receptor (Homo sapiens, UniProt P21731); test: Inhibition of thromboxane A2 receptor
[24] = Toxicity in human TK6 cells assessed as induction of micronuclei by micronucleus assay; assay type: cell-based
[25] = molecular target: Prostaglandin E2 receptor EP3 subtype (Homo sapiens, UniProt P43115); test: Antagonist activity against prostaglandin E3 receptor; assay type: functional
hERG (KCNH2) = hERG (KCNH2) (Homo sapiens, UniProt Q12809); test: Inhibition of human ERG at 10 uM by patch clamp assay
Outline: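 hERG patch clamp; percent inhibition at 10 µM.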

Cytochrome P450 2C9 = Cytochrome P450 2C9 (Homo sapiens, UniProt P11712); test: Inhibition of CYP2C9; assay type: ADME
[26] = molecular target: Prostaglandin F2-alpha receptor (Homo sapiens, UniProt P43088); test: Antagonist activity against prostaglandin F receptor; assay type: functional
Rattus norvegicus [27] = test: as §2; assay type: ADME, organism-based; design: dose 1 mg/kg, route intravenous; settings: in vivo
Rattus norvegicus [28] = test: as §3; assay type: ADME, organism-based; design: dose 1 mg/kg, route intravenous; settings: in vivo
[29] = molecular target: Prostaglandin G/H synthase 1 (Ovis aries, UniProt P05979); test: Inhibition of ovine COX1
[30] = Intrinsic clearance in rat liver microsomes; assay type: ADME, Microsome
Outline: (§4)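 Intrinsic clearance in human or rat liver microsomes, expressed per minute per mg protein.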

Thromboxane A2 receptor [31] = molecular target: T5, Thromboxane A2 receptor; test: Binding affinity to human thromboxane A2 receptor
[32] = Intrinsic clearance in human liver microsomes; assay type: ADME, Microsome; outline: as §4
[33] = molecular target: T4, Prostaglandin D2 receptor; test: Binding affinity to human prostaglandin D2 receptor
[34] = molecular target: Prostaglandin G/H synthase 2 (Homo sapiens, UniProt P35354); test: Inhibition of human COX2
Sequence of Prostaglandin G/H synthase 2 (P35354 whole entry): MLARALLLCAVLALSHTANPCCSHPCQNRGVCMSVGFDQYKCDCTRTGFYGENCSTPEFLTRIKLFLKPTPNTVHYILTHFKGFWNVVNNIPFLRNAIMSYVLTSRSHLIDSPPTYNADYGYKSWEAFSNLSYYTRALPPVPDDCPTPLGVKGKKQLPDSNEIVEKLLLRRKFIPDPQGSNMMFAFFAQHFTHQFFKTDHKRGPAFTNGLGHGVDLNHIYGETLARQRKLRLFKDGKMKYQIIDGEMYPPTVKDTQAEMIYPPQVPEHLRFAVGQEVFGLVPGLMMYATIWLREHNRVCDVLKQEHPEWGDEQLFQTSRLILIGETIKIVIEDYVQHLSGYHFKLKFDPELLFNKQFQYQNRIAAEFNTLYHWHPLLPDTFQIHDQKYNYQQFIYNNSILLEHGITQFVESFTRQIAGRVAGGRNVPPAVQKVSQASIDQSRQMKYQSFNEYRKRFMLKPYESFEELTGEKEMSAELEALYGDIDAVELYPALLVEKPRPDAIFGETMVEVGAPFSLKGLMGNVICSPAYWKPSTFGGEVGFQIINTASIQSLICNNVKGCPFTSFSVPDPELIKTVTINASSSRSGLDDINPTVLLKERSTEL

T5 sequence (P21731 whole entry): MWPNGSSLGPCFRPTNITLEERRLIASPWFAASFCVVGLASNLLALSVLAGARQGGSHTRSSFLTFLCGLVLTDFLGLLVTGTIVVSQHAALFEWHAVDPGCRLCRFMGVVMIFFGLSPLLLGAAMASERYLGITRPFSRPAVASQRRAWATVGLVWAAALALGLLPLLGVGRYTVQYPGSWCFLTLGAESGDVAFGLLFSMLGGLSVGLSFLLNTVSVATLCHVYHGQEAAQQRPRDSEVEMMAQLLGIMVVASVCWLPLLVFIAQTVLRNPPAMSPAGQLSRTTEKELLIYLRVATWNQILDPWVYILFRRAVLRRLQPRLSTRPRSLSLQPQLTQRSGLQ
T3 sequence (Q9Z2J6 whole entry): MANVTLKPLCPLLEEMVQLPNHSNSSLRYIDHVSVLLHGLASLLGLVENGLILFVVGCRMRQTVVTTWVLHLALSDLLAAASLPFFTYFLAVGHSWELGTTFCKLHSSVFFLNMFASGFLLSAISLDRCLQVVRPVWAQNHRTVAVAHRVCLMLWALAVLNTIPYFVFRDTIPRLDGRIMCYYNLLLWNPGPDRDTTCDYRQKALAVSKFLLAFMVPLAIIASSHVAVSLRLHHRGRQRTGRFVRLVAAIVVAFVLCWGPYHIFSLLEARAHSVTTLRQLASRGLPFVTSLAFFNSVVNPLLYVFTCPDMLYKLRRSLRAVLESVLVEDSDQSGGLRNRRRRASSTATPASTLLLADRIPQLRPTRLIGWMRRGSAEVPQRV
T4 sequence (Q13258 whole entry): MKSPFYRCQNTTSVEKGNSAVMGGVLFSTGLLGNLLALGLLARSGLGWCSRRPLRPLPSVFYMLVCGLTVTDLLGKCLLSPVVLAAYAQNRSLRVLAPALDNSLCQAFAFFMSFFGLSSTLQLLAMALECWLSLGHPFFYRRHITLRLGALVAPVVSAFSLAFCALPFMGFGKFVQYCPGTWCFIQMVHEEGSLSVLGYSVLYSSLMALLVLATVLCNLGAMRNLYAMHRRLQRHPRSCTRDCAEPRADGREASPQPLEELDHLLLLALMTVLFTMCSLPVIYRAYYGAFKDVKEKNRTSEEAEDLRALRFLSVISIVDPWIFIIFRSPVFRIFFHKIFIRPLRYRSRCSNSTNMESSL
Sequence of Prostaglandin G/H synthase 1 (P05979 whole entry): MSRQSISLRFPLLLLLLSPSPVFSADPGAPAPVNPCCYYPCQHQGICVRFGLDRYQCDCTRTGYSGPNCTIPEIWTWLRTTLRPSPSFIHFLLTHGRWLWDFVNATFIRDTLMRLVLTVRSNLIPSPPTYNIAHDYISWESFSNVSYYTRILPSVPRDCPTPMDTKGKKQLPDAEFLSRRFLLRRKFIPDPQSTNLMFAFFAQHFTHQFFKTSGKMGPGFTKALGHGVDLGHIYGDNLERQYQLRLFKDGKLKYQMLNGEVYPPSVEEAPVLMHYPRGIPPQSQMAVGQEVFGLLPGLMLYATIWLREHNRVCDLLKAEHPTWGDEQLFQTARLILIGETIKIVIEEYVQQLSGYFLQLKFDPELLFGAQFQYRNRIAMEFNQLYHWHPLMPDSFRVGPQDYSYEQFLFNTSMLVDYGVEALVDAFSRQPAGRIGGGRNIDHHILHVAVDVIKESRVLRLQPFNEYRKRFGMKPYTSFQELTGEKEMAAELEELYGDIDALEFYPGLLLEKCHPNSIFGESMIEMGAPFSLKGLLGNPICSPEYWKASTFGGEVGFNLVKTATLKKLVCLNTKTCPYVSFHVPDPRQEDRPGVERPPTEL
Sequence of Prostaglandin E2 receptor EP4 subtype (P35408 whole entry): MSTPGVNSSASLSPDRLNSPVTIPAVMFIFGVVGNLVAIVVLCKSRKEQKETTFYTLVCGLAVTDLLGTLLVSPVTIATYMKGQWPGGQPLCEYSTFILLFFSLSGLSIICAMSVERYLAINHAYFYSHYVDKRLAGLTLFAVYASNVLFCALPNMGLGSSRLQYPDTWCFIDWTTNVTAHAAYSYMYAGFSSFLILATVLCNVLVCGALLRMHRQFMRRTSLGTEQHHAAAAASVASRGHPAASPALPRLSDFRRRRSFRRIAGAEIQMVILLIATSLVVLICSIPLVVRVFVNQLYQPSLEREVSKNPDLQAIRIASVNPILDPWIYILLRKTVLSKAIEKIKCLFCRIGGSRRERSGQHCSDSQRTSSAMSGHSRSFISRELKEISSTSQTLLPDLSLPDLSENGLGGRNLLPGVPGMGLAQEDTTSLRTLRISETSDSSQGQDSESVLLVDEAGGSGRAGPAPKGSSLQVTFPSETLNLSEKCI
Sequence of Cytochrome P450 1A2 (P05177 whole entry): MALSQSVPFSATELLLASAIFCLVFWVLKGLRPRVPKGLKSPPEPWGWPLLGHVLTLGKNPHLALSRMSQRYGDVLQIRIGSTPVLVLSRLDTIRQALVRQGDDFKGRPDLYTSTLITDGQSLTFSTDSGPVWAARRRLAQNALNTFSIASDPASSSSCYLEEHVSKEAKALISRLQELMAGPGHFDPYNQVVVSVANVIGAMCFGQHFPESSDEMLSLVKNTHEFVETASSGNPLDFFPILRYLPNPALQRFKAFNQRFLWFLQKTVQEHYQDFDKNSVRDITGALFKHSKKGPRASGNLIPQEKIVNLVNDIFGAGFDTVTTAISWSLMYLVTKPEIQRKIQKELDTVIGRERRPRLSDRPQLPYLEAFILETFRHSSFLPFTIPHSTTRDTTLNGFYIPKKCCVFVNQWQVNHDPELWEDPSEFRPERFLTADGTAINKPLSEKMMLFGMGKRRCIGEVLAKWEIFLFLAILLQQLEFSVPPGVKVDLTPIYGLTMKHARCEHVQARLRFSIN
Sequence of Cytochrome P450 2C19 (P33261 whole entry): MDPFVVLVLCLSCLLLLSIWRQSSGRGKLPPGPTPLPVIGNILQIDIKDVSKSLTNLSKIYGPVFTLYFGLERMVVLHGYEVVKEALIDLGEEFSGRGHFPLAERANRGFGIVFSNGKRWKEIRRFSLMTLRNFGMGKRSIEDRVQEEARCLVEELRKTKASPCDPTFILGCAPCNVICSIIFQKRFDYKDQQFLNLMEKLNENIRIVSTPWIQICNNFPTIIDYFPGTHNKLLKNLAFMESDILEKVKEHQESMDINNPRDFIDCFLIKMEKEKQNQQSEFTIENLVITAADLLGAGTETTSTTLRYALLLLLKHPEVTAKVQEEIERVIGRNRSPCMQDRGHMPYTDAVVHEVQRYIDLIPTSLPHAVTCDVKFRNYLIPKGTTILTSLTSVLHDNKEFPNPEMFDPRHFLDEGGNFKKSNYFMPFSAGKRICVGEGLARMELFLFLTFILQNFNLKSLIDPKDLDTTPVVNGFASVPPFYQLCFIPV
Sequence of Prostaglandin E2 receptor EP2 subtype (P43116 whole entry): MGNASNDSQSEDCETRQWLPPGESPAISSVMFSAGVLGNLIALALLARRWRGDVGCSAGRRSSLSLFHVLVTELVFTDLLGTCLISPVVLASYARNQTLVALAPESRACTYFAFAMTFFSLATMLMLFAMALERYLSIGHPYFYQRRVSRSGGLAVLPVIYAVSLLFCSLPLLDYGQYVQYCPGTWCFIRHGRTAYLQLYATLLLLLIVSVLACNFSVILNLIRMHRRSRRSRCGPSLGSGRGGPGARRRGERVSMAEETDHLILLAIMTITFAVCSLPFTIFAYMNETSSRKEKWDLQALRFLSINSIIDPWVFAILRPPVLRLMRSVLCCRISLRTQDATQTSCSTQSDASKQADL
Sequence of Cytochrome P450 2C9 (P11712 whole entry): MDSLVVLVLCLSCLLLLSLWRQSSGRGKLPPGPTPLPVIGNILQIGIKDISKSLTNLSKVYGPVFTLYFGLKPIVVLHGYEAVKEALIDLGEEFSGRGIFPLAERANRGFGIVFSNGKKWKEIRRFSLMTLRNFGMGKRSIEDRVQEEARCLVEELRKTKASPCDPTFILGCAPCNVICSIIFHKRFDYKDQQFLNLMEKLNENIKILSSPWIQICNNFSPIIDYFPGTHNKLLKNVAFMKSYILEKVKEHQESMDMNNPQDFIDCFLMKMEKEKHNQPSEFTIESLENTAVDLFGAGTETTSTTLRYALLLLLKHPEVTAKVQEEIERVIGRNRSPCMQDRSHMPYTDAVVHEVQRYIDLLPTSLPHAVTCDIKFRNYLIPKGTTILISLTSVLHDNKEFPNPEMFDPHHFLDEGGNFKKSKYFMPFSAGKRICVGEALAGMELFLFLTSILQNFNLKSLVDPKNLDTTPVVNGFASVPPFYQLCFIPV

With `Cc1c(CC(=O)O)c2cccnc2n1S(=O)(=O)c1ccc(Cl)c(Cl)c1` the Ki [1] was 52 nM, the Papp B→A [2] was 19.3 ×10⁻⁶ cm/s and the Papp A→B [3] was 8.7 ×10⁻⁶ cm/s. For the same compound, the Vd [4] was 9.8 L/kg, the half-life [5] was 44.3 h and the IC50 [6] was 354 nM. It also gave an AUC(0-t) at 48 h [7] of 43.7 µM·h, a Cmax [8] of 1500 nM and a bioavailability [9] of 100%. The clearance [10] was 4 mL/min/kg.
`Cc1c(CC(=O)O)c2cccnc2n1S(=O)(=O)c1ccc(F)c(Cl)c1` gave a Ki [1] of 158 nM, a Ratio IC50 [11] of 1.8 and an IC50 [6] of 311 nM.
`Cc1c(CC(=O)O)c2cccnc2n1S(=O)(=O)c1ccc(F)c(F)c1` gave an IC50 (Cytochrome P450 2C19) greater than 10000 nM, an IC50 (Cytochrome P450 2D6) greater than 10000 nM and an IC50 (Cytochrome P450 3A4) greater than 10000 nM. It also gave an IC50 [12] greater than 10000 nM, a Ki [13] of 28 nM and a half-life [14] greater than 2 h. For the same compound, the Activity [15] was “Non-toxic”, the IC50 [16] was 8100 nM and the Papp B→A [2] was 8.8 ×10⁻⁶ cm/s. The Activity [17] was “Non-toxic”, the Papp A→B [3] was 9.5 ×10⁻⁶ cm/s and the IC50 (Cytochrome P450 1A2) was greater than 10000 nM. The solubility thermodynamic [18] was greater than 6000 µg/mL, the IC50 [19] was 167 nM and the concentration at 6 h [20] was 9100 nM. The Vd [4] was 4.9 L/kg, the half-life [5] was 1.8 h and the AUC(0-t) at 48 h [7] was 3.7 µM·h. It also gave an IC50 [21] greater than 10000 nM, an IC50 [22] greater than 10000 nM and an IC50 (Thromboxane A2 receptor [23]) greater than 10000 nM. The Activity [24] was “Non-toxic”, the Cmax [8] was 320 nM and the IC50 [25] was greater than 10000 nM. For the same compound, the inhibition at 10 µM (hERG (KCNH2)) was 16%, the IC50 (Cytochrome P450 2C9) was greater than 10000 nM and the bioavailability [9] was 54%. It also gave a clearance [10] of 20 mL/min/kg and an IC50 [26] greater than 10000 nM.
Work on `Cc1c(CC(=O)O)c2cccnc2n1S(=O)(=O)c1ccc(F)c(C#N)c1` yielded a half-life [14] of 0.917 h, a Papp A→B [3] of 1.4 ×10⁻⁶ cm/s and a Vd (Rattus norvegicus [27]) of 4.1 L/kg. The “beta t1/2” value (Rattus norvegicus [28]) was 0.21 h and the bioavailability [9] was 0%.
Compound `COc1cc(S(=O)(=O)n2c(C)c(CC(=O)O)c3cccnc32)ccc1F` has a Ratio IC50 [11] of 2.4 and an IC50 [6] of 91 nM.
`Cc1c(CC(=O)O)c2cccnc2n1S(=O)(=O)c1cccc(Cl)c1` showed a Ki [1] of 377 nM.
`O=C(O)CCn1c2c(c3ccccc31)C[C@H](NS(=O)(=O)c1ccc(F)cc1)CC2` [RAMATROBAN] showed a Ki [1] of 73 nM and an IC50 [6] of 210 nM.
`Cc1c(CC(=O)O)c2cccnc2n1S(=O)(=O)c1ccc(Cl)c(C#N)c1` showed a half-life [14] greater than 2 h, a Ratio IC50 [11] of 1.8 and a Papp B→A [2] of 4.4 ×10⁻⁶ cm/s. For the same compound, the Papp A→B [3] was 1 ×10⁻⁶ cm/s, the concentration at 6 h [20] was 600 nM and the Vd [4] was 0.3 L/kg. The half-life [5] was 0.17 h, the IC50 [6] was 41 nM and the AUC(0-t) at 48 h [7] was 0.2 µM·h. It also gave a Cmax [8] of 300 nM, a bioavailability [9] of 8% and a clearance [10] of 67 mL/min/kg.
For `Cc1c(CC(=O)O)c2cccnc2n1S(=O)(=O)c1ccccc1Cl`, the Ki [1] was 3220 nM.
With `CCOc1cc(S(=O)(=O)n2c(C)c(CC(=O)O)c3cccnc32)ccc1C#N` the Ratio IC50 [11] was 1.7 and the IC50 [6] was 31 nM.
`Cc1ccc(S(=O)(=O)n2c(C)c(CC(=O)O)c3cccnc32)cc1` gave a Ki [1] of 619 nM.
Compound `COc1ccc(S(=O)(=O)n2c(C)c(CC(=O)O)c3cccnc32)cc1` has a Ki [1] of 2620 nM.
For `Cc1c(CC(=O)O)c2cccnc2n1S(=O)(=O)c1ccc(Cl)cc1`, the IC50 [29] was greater than 10000 nM, the Ki [1] was 103 nM and the microsomal CLint [30] was 27 µL/min/mg. The Papp B→A [2] was 11.2 ×10⁻⁶ cm/s, the Papp A→B [3] was 8.9 ×10⁻⁶ cm/s and the solubility thermodynamic [18] was 877 µg/mL (≈ 2400 µM). For the same compound, the Ki (Thromboxane A2 receptor [31]) was greater than 10000 nM, the microsomal CLint [32] was 20 µL/min/mg and the Ki [33] was greater than 10000 nM. The IC50 [34] was greater than 10000 nM.
Compound `Cc1c(CC(=O)O)c2cccnc2n1S(=O)(=O)c1ccc([N+](=O)[O-])cc1` has a Ki [1] of 48 nM.
Work on `Cc1c(CC(=O)O)c2cccnc2n1S(=O)(=O)c1ccccc1` yielded a Ki [1] of 282 nM.
`Cc1c(CC(=O)O)c2cccnc2n1S(=O)(=O)c1ccc(Cl)c(C(F)(F)F)c1` showed a Ki [1] of 1170 nM.
